Laboratory results taken from ChEMBL document CHEMBL1134682, “A novel series of 2,6,7-substituted 2,3-dihydro-1,4-benzodioxin and 2,6,7-substituted 1,4-benzodioxin derivatives as lipid peroxidation inhibitors. Structure-activity relationships for high inhibition of human low-density lipoprotein peroxidation” (J Med Chem, 2001).
pIC50: −log10 of the molar value. Calls of active or inactive are those of the source. The calls are words filed in the database; no cut-off is given here.

Assays:
[1] = species: Homo sapiens; experiment: Concentration inhibiting 50% of the copper induced lipid peroxidation determined using the thiobarbituric acid reactive substance and expressed as an MDA equivalent; type: functional
In short: (§1)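 Human LDL was isolated by ultracentrifugation (1.019 < d < 1.063) from pooled EDTA (0.04%) plasma of healthy normolipidemic donors. Oxidation was driven by Cu²⁺ for 3 h at 37 °C, with compounds in DMSO added just before. TBARS was read by the Yagi method as MDA equivalents. Ten concentrations from 10⁻⁷ to 10⁻³ M were run in duplicate, with IC50 by linear regression. A ratio versus probucol corrected for LDL batch.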

[2] = species: Homo sapiens; experiment: Tested for the activity ratio versus probucol; type: functional; in short: as §1
[3] = system: Mus musculus; experiment: Compound was tested for change in the LDL-VLDL fraction after (po) administration of 100 mg/kg in mice; type: functional
In short: (§2)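 Groups of six mice were made hypercholesterolaemic by a high-cholesterol, cholic-acid diet for 7 days. Compound was dosed po, half on day 6 and half on day 7, then mice were fasted overnight without food or water. Serum total cholesterol and heparin-precipitated LDL-VLDL were compared with hypercholesterolaemic controls.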

[4] = system: Mus musculus; experiment: Compound was tested for the time before the first gasps after ip administration of 2.5 mg/kg in hypoxia test; type: functional; conditions: route intraperitoneal
In short: (§3)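 Male Swiss CD1 mice (25–30 g) were housed 1 week at 20–22 °C, 55% humidity, 12/12 light cycle. Compound was given ip 30 min before placing each mouse in a small box flushed with 96% N₂/4% O₂ at 12 L/min. Read-out was the time until the first gasps. Vincamine was the reference.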

[5] = system: Mus musculus; experiment: Compound was tested for change in the total cholesterol after (po) administration of 100 mg/kg in mice; type: functional; in short: as §2
[6] = system: Mus musculus; experiment: Compound was tested for the time before the first gasps after ip administration of 20 mg/kg in hypoxia test; type: functional; conditions: route intraperitoneal; in short: as §3
[7] = system: Mus musculus; experiment: Compound was tested for the time before the first gasps after ip administration of 1 mg/kg in hypoxia test; type: functional; conditions: route intraperitoneal; in short: as §3
[8] = system: Mus musculus; experiment: Compound was tested for change in the LDL-VLDL fraction after (po) administration of 300 mg/kg in mice; type: functional; in short: as §2
[9] = species: Rattus norvegicus; experiment: Inhibitory concentration against KCl induced rat thoracic aorta contraction; type: functional
In short: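 Isolated rat aorta was contracted with hyperpotassic KCl (60 mM). Inhibition of contraction was measured over eight increasing concentrations (10⁻⁸ to 3 × 10⁻⁵ M), each in duplicate, on two preparations. IC50 came from the concentration–response curve by linear regression.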

[10] = system: Mus musculus; experiment: Compound was tested for change in the total cholesterol after (po) administration of 300 mg/kg in mice; type: functional; in short: as §2
[11] = system: Mus musculus; experiment: Compound was tested for the time before the first gasps after ip administration of 2.5 mg/kg in hypoxia test; inactive; type: functional, organism-based; set-up: dose 2.5 mg/kg; in short: as §3
[12] = species: Homo sapiens; experiment: Concentration inhibiting 50% of the copper induced lipid peroxidation determined using th e thiobarbituric acid reactive substance and expressed as an MDA equivalent; Peroxidant; type: functional; in short: as §1
[13] = species: Homo sapiens; experiment: Compound was tested for the activity ratio versus probucol; type: functional; in short: as §1
[14] = species: Homo sapiens; experiment: Concentration inhibiting 50% of the copper induced lipid peroxidation determined using th e thiobarbituric acid reactive substance and expressed as an MDA equivalent; type: functional; in short: as §1

Structure (SMILES)	pIC50 [1]	pIC50 [9]	Ratio [2]	other results
CC[C@]12CCCN3CCc4c(n(c5ccccc45)[C@@](O)(C(=O)OC)C1)[C@@H]32 [VINCAMINE]				IA [11]: inactive; Time [6]: 147 s
O=C(Oc1ccc2c(c1)OC=C(C(=O)N1CCN(C(c3ccc(F)cc3)c3ccc(F)cc3)CC1)O2)c1cccnc1				IC50 [12]: Peroxidant
COc1ccc2c(c1)OC=C(C(=O)N1CCN(C(c3ccc(F)cc3)c3ccc(F)cc3)CC1)O2	< 4.00		<0.005	
O=C(C1=COc2ccccc2O1)N1CCN(C(c2ccc(F)cc2)c2ccc(F)cc2)CC1		5.74		
Fc1ccc(C(c2ccc(F)cc2)N2CCN(C/C=C/c3ccccc3)CC2)cc1 [FLUNARIZINE]		6.57		
Oc1ccc2c(c1)OC=C(C(=S)N1CCN(C(c3ccc(F)cc3)c3ccc(F)cc3)CC1)O2	5.05		0.5	
Nc1ccc2c(c1)OC=C(C(=O)N1CCN(C(c3ccc(F)cc3)c3ccc(F)cc3)CC1)O2	4.46		0.1	
O=C(Nc1ccccc1)C1=COc2ccc(O)cc2O1				Ratio [13]: 4; pIC50 [14]: 6.30
CC(C)(Oc1ccc(CCNC(=O)c2ccc(Cl)cc2)cc1)C(=O)O [BEZAFIBRATE]				Change [3]: -20%; Change [5]: -25%

Second part, led by results:

pIC50 [1]	pIC50 [9]	Structure (SMILES)	Ratio [2]	other results
5.77		COc1ccc(CN2CCN(C(=O)C3COc4ccc(O)cc4O3)CC2)c(OC)c1OC (configuration not stated)	3	
6.00	6.24	Oc1ccc2c(c1)OC=C(CN1CCN(C(c3ccc(F)cc3)c3ccc(F)cc3)CC1)O2	5	Change [3]: -35%; Time [4]: 65 s; Change [5]: -33%; Time [6]: 60 s; Time [7]: 78 s; Change [8]: -52%; Change [10]: -48%
6.70		CCCCN(C(=O)C1=COc2cc(O)c(C(C)(C)C)cc2O1)c1ccccc1	5	
> 7.00		Oc1ccc2c(c1)OC=C(CN1CCC(=C(c3ccc(F)cc3)c3ccc(F)cc3)CC1)O2	>45	
6.15		O=C(C1=COc2ccc(O)cc2O1)N1CCN(C(c2ccc(F)cc2)c2ccc(F)cc2)CC1	2.9	
6.30		O=C(C1=COc2cc(O)ccc2O1)N1CCC(=C(c2ccc(F)cc2)c2ccc(F)cc2)CC1	2	
6.70	5.66	O=C(C1COc2ccc(O)cc2O1)N1CCN(C(c2ccc(F)cc2)c2ccc(F)cc2)CC1 (configuration not stated)	10	
6.00		CCCCN(C(=O)C1=COc2cc(O)ccc2O1)c1ccccc1	2	
5.52		COc1ccc(CN2CCN(C(=O)C3=COc4ccc(O)cc4O3)CC2)c(OC)c1OC	1.7	
6.00	5.51	CC(C)(C)c1cc2c(cc1O)OC=C(C(=O)N1CCN(C(c3ccc(F)cc3)c3ccc(F)cc3)CC1)O2	5	
6.40		CCCCN(C(=O)C1=COc2ccc(O)cc2O1)c1ccccc1	2	
> 7.00	6.25	O=C(C1=COc2cc(O)ccc2O1)N1CCN(C(c2ccc(F)cc2)c2ccc(F)cc2)CC1	>45	Time [4]: 108 s; Time [6]: 67 s; Time [7]: 55 s; Change [10]: -7%
5.52	5.52	O=C(C1COc2cc(O)ccc2O1)N1CCN(C(c2ccc(F)cc2)c2ccc(F)cc2)CC1 (configuration not stated)	1.7	
